Measured values as given in publication PMC2852926 (The Journal of Biological Chemistry, 2010).
Entries after “also recorded” stand apart in the source; their conditions may differ. Like-named read-outs stand apart in the source and are kept apart here.

How the values were obtained:
[1] = test system: OM-hydrolyzing activity in human intestinal cytosol; type: biochemical
human CMBL [2] = target: T1, human CMBL (Homo sapiens, UniProt Q96DG6); type: biochemical
T1 sequence (Q96DG6 1-245): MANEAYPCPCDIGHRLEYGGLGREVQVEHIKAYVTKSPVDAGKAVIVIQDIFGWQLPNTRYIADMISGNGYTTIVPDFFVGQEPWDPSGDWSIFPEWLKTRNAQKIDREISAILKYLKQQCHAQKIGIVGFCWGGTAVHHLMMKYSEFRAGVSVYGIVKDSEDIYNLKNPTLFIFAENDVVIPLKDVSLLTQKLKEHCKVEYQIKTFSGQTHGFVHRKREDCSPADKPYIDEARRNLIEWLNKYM

[3] = test system: OM-hydrolyzing activity in human liver cytosol; type: biochemical
[4] = test system: OM-hydrolyzing activity in human plasma; assay: Effect of esterase inhibitors on OM-hydrolyzing activity in human plasma; type: biochemical; conditions: OM 250 μM, 5 min
Outline: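 Human plasma, diluted to 2.5 mg protein/ml, incubated 5 min with OM substrate (250 μM) plus one esterase inhibitor: BNPP, DFP, PCMB, eserine or PMSF at 1000 μM, or EDTA at 500 μM. Olmesartan formed was quantified by reversed-phase C18 HPLC with UV at 254 nm. Activity was expressed as formation rate. Means of duplicate determinations.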

human CMBL [5] = target: T1, human CMBL; assay: Hydrolysis of medoxomil prodrugs by recombinant CMBL; type: in vitro ADME; conditions: CMBL-transfected mammalian cell lysate, pH 7.4, 37 °C
plasma albumin = conditions: cited from earlier work
human plasma PON1 = conditions: cited from earlier work
[6] = Prodrug in portal or circulating blood of rats; type: in vivo; conditions: data not shown
[7] = OM hydrolysis in human intestinal microsomes, kinetic analysis; type: in vitro ADME
Outline: (§1)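 Commercial human liver or intestinal subcellular fractions were incubated in 10 mM potassium phosphate (pH 7.4) at 37 °C with OM at 7.81–1000 μM. Protein was 0.05 mg/ml for liver and intestinal cytosols, 0.5 mg/ml for liver microsomes and 0.25 mg/ml for intestinal microsomes. Olmesartan was measured by C18 HPLC-UV at 254 nm, net of buffer-control hydrolysis. Km and Vmax came from nonlinear least-squares Michaelis–Menten fits of triplicates.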

[8] = OM hydrolysis in human intestinal cytosol, kinetic analysis; type: in vitro ADME
Outline: as §1

[9] = OM hydrolysis in human liver cytosol, kinetic analysis; type: in vitro ADME
Outline: as §1

[10] = OM hydrolysis in human liver microsomes, kinetic analysis; type: in vitro ADME
Outline: as §1

human CMBL [11] = target: T1, human CMBL; assay: Hydrolysis of typical esterase substrates by recombinant CMBL; type: biochemical; conditions: substrate 1 mM, CMBL-transfected cell lysate 0.05 mg protein/ml
human CMBL [12] = target: T1, human CMBL; assay: Ulifloxacin formation from prulifloxacin by recombinant CMBL; type: in vitro ADME; conditions: HEPES pH 7.4, 37 °C, CMBL-transfected mammalian cell lysate

SMILES: O=[N+]([O-])c1ccc(OP(=O)(O)Oc2ccc([N+](=O)[O-])cc2)cc1 [BNPP, Bis-p-nitrophenylphosphate]
- Inhibition of OM-hydrolyzing activity [1]: partially inhibited
- Inhibition of OM-hydrolyzing activity (human CMBL [2]): ~50%
- Inhibition of OM-hydrolyzing activity [3]: partially inhibited

SMILES: O=C(O)CN(CCN(CC(=O)O)CC(=O)O)CC(=O)O [EDTA]
- Inhibition of OM-hydrolyzing activity [1]: not inhibited
- Inhibition of OM-hydrolyzing activity ([4]; inhibitor 500 μM): almost completely inhibited
- Inhibition of OM-hydrolyzing activity (human CMBL [2]): no inhibition
- Inhibition of OM-hydrolyzing activity [3]: not inhibited

SMILES: Cc1oc(=O)oc1COC(=O)C1=C([C@H]2CCCO2)S[C@@H]2[C@@H]([C@@H](C)O)C(=O)N12 [Faropenem medoxomil]
- Hydrolysis by recombinant CMBL (human CMBL [5]): readily hydrolyzed

SMILES: Cc1oc(=O)oc1COC(=O)[C@@H]1N2C(=O)[C@@H](NC(=O)[C@H](N)c3ccccc3)[C@H]2SC1(C)C [Lenampicillin]
- Hydrolysis by recombinant CMBL (human CMBL [5]): readily hydrolyzed

SMILES: CCCc1nc(C(C)(C)O)c(C(=O)OCc2oc(=O)oc2C)n1Cc1ccc(-c2ccccc2-c2nnn[nH]2)cc1 [Olmesartan medoxomil]
- Hydrolysis by plasma albumin (plasma albumin): capable of hydrolyzing
- Hydrolysis by PON1 (human plasma PON1; listed as OM): capable of hydrolyzing; also recorded: hydrolyze
- Prodrug detected in portal or circulating blood [6]: no prodrug was detected
- Vmax ([7]; Intestinal microsomes, mean ± S.E.): 6.76 ± 0.11 nmol/min/mg protein
- Km ([7]; human, intestinal microsomes, pH 7.4): 236 ± 10 µM
- Vmax ([8]; Intestinal cytosol, mean ± S.E.): 45.1 ± 2.0 nmol/min/mg protein
- Km ([8]; human, intestinal cytosol, pH 7.4): 193 ± 24 µM
- Vmax ([9]; Liver cytosol, mean ± S.E.): 19.7 ± 0.8 nmol/min/mg protein
- Km ([9]; human, liver cytosol, pH 7.4): 160 ± 19 µM
- Vmax ([10]; Liver microsomes, mean ± S.E.): 15.0 ± 0.3 nmol/min/mg protein
- Km ([10]; human, liver microsomes, pH 7.4): 481 ± 23 µM

SMILES: O=C(O)c1cc[c]([Hg][Cl])cc1 [PCMB, p-chloromercuribenzoate]
- Inhibition of OM-hydrolyzing activity [1]: strongly inhibited
- Inhibition of OM-hydrolyzing activity ([4]; inhibitor 1000 μM): almost completely inhibited
- Inhibition of OM-hydrolyzing activity (human CMBL [2]): almost completely inhibited
- Inhibition of OM-hydrolyzing activity [3]: strongly inhibited

SMILES: O=S(=O)(F)Cc1ccccc1 [PMSF, Phenylmethylsulfonyl fluoride]
- Inhibition of OM-hydrolyzing activity [1]: not inhibited
- Inhibition of OM-hydrolyzing activity (human CMBL [2]): no inhibition
- Inhibition of OM-hydrolyzing activity [3]: not inhibited

SMILES: CC(=O)SCC[N+](C)(C)C.[I-] [acetylthiocholine iodide]
- Hydrolysis by recombinant CMBL (human CMBL [11]): does not hydrolyze

SMILES: CNC(=O)Oc1ccc2c(c1)[C@]1(C)CCN(C)[C@@H]1N2C [eserine]
- Inhibition of OM-hydrolyzing activity [1]: not inhibited
- Inhibition of OM-hydrolyzing activity (human CMBL [2]): no inhibition
- Inhibition of OM-hydrolyzing activity [3]: not inhibited

SMILES: CC(=O)Oc1ccc([N+](=O)[O-])cc1 [p-nitrophenyl acetate]
- Hydrolysis by recombinant CMBL (human CMBL [11]): does not hydrolyze

SMILES: CC(=O)Oc1ccccc1 [phenyl acetate]
- Hydrolysis by recombinant CMBL (human CMBL [11]): does not hydrolyze

SMILES: Cc1oc(=O)oc1CN1CCN(c2cc3c(cc2F)c(=O)c(C(=O)O)c2n3C(C)S2)CC1 (centres unmarked) [prulifloxacin]
- Hydrolysis by PON1 (human plasma PON1): hydrolyze
- Enzymatic hydrolysis by recombinant human CMBL (human CMBL [12]): not enzymatically hydrolyzed; also recorded: not hydrolyzed at all
